Experimental data gathered from unrelated publications.
Each line is one published result; the experiments were not run side by side.
Target: Mitogen-activated protein kinase kinase kinase 9 (MAP3K9, Homo sapiens, UniProt P80192)

| SMILES | read-out | action | method | concentration | quantity | result |
| --- | --- | --- | --- | --- | --- | --- |
| COc1cc(/C=C/C(=O)CC(=O)/C=C/c2ccc(O)c(OC)c2)ccc1O | enzyme activity | inhibitor | – | 1 µM | activity vs control | 14% |
| Brc1cnc(Nc2cccc(CN3CCOCC3)c2)nc1NCCc1c[nH]cn1 | enzyme activity | inhibitor | radiometric | 1 µM | remaining activity | -1% |
| C=CC(=O)Nc1cc(Nc2nccc(Nc3cc(Cl)c(F)cc3C(C)(C)O)n2)c(OC)cc1N1CC[C@@H](N(C)C)C1 | enzyme activity | inhibitor | – | 1 µM | inhibition | 33% |
| CCCCNc1ncc2c(-c3ccc(F)cc3)nn(C[C@H]3CC[C@H](N)CC3)c2n1 | target engagement in cells | inhibitor | chemoproteomics | 20 mM | inhibition | 54.9% |
| Cc1c[nH]c2nccc(Oc3c(F)cc(Nc4cc(Cl)nc(N)n4)cc3F)c12 | cell-free assay | – | competition with immobilised ligand | 0.1 µM | remaining binding | 89% |
| O=C1Nc2ccc(Cl)cc2C1=Cc1cc(Cl)c(O)c(Cl)c1 | cell-free assay | – | – | 0.5 µM | remaining signal | 102% |
| CCOc1cc(-c2nncn2C)ccc1Nc1ncc2cc(C)nc(NCC(C)(C)C)c2n1 | enzyme activity | inhibitor | FRET | 1 µM | inhibition | 38% |
| O=C(NCCCNc1nc(Nc2cccc(NC(=O)N3CCCC3)c2)ncc1C1CC1)C1CCC1 | enzyme activity | inhibitor | radiometric | 1 µM | remaining activity | 31% |
| COc1cccc2c(NCc3ccccc3)nc(-n3c(N)nc4ccccc43)nc12 | target engagement in cells | inhibitor | chemoproteomics | 20 mM | inhibition | 11.3% |
| NS(=O)(=O)c1ccc(CNc2nc(Nc3cccc(NC(=O)N4CCCC4)c3)ncc2C2CC2)cc1 | enzyme activity | inhibitor | radiometric | 1 µM | remaining activity | 89% |
| CCCOc1ccc([C@@H]2[C@@H](C(=O)O)[C@H](c3ccc4c(c3)OCO4)CN2CC(=O)Nc2c(CC)cccc2CC)cc1 | cell-free assay | – | competition with immobilised ligand | 1 µM | remaining binding | 93% |
| Cc1nn(CC(F)(F)F)cc1Nc1ncc(C2CC2)c(NCCCNC(=O)C2CCC2)n1 | enzyme activity | inhibitor | radiometric | 1 µM | remaining activity | 78% |
| C[C@@H]1CN(c2cc(-c3nn(C)c4ccc(OC5(C)CC5)cc34)ncn2)C[C@H](C)O1 | cell-free assay | – | competition with immobilised ligand | 1 µM | remaining binding | 100% |
| COc1cc2c(Nc3ccc(Br)cc3F)ncnc2cc1OCC1CCN(C)CC1 | cell-free assay | – | – | 0.5 µM | remaining signal | 96.1% |
| CCC(=O)N[C@H]1CC[C@@H](C(=O)N(C)c2ccc(-c3nc4ccccc4o3)cc2)C1 | cell-free assay | – | competition with immobilised ligand | 1 µM | remaining binding | 100% |
| Cc1nn(CC(F)(F)F)cc1Nc1nccc(NCCCNC(=O)C2CCC2)n1 | enzyme activity | inhibitor | radiometric | 1 µM | remaining activity | 85% |
| Cc1nc(N2CC[C@@H](O)C2)ncc1-c1cc(C(F)(F)F)cc2[nH]ncc12 | binding | – | competition with immobilised ligand | 1 µM | remaining binding | 100% |
| O=C(Nc1cnn(-c2csc(C(=O)NC3COC3)c2)c1)Nc1ccccc1Cl | enzyme activity | inhibitor | – | 5 µM | remaining activity | 95.1% |
| CNC(=O)c1cc(Oc2ccc(NC(=O)Nc3ccc(Cl)c(C(F)(F)F)c3)cc2)ccn1 | enzyme activity | inhibitor | – | 10 µM | inhibition | 23% |
| O=C(NCCCNc1nc(Nc2cccc(CN3CCOCC3)c2)ncc1C1CC1)C1CCC1 | enzyme activity | inhibitor | radiometric | 1 µM | remaining activity | 19% |
| Cc1ccc(C(=O)NCc2ccsc2)cc1C#Cc1cn(C(C)C)c2ncnc(N)c12 | enzyme activity | inhibitor | – | 1 µM | activity vs control | 25% |
| COc1cc2ncnc(Nc3ccc(Oc4ccccc4)cc3C)c2cc1OC | enzyme activity | inhibitor | – | 1 µM | inhibition | 9% |
| c1ccc(N2CCN(Cc3nc4ccccc4[nH]3)CC2)nc1 | binding | – | competition with immobilised ligand | 1 µM | remaining binding | 100% |
| NS(=O)(=O)c1ccc(CNc2ccnc(Nc3cccc(NC(=O)N4CCCC4)c3)n2)cc1 | enzyme activity | inhibitor | radiometric | 1 µM | remaining activity | 86% |
| O=C(O)c1cc(-c2ccc(C3CCNCC3)cc2)c2ccc(-c3ccc(C(F)(F)F)cc3)cc2c1 | cell-free assay | – | competition with immobilised ligand | 1 µM | remaining binding | 100% |
| NS(=O)(=O)c1ccc(CNc2nc(Nc3cccc(CN4CCOCC4)c3)ncc2C2CC2)cc1 | enzyme activity | inhibitor | radiometric | 1 µM | remaining activity | 72% |
| Cc1cc(NC(=O)c2cccc3cc(-c4cccc5[nH]nc(N)c45)ccc23)ccc1F | enzyme activity | inhibitor | – | 0.1 µM | activity vs control | 96% |
| CCS(=O)(=O)c1cc2cc(C[C@](O)(CC(C)(C)c3ccc(F)cc3C(N)=O)C(F)(F)F)[nH]c2cn1 | cell-free assay | – | competition with immobilised ligand | 1 µM | remaining binding | 98% |
| C#Cc1cccc(Nc2ncnc3cc(OCCOC)c(OCCOC)cc23)c1 | cell-free assay | – | – | 0.5 µM | remaining signal | 111% |
| Cc1ccc(Nc2nccc(N(C)c3ccc4c(C)n(C)nc4c3)n2)cc1S(N)(=O)=O | enzyme activity | inhibitor | – | 10 µM | inhibition | 92% |
